Data published in ChEMBL document CHEMBL5303300, “EUbOPEN Chemogenomics Library - Multiplex” (2023).
Where “and” joins values, the source holds several entries; their conditions need not be identical. Equal values may be shown once.

Key:
Assay type in all cases: toxicity, cell-based
[1] = test system: Fibroblast; assay: Multiplex assay against human fibroblast; conditions: number of replicates 2
In short: (§1)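 Compound was added to live cells that had been stained at seeding with Hoechst33342, BioTracker Green Microtubule Cytoskeleton Dye, MitoTracker Red and Annexin V Alexa Fluor 680, and imaging followed on a CQ1 microscope at 37°C and 5% CO2. CellPathfinder machine-learning gating divided cells into Hoechst high-intensity objects or normal cells, normal cells into healthy, pyknosed or fragmented nuclei, and pyknosed cells into mitotic or apoptotic. Tubulin, mitochondrial-mass and membrane-permeability phenotypes are per cents of healthy-nucleus cells.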

[2] = test system: HEK-293T; assay: Multiplex assay against HEK293T; conditions: human, number of replicates 2; in short: as §1
[3] = test system: U2OS; assay: Multiplex assay against U2OS; conditions: human, number of replicates 2; in short: as §1
[4] = 12 h, 1 µM, compound concentration 1 uM
[5] = 12 h, 10 µM, compound concentration 10 uM
[6] = 24 h, 1 µM, compound concentration 1 uM
[7] = 24 h, 10 µM, compound concentration 10 uM
[8] = 48 h, 1 µM, compound concentration 1 uM
[9] = 48 h, 10 µM, compound concentration 10 uM

## Cc1cc(C2CCCNC2)ccc1Nc1ncc(Br)c(NCc2cccc3c2C(C)(C)C(=O)N3)n1 (stereo not given)
[1]; [4]
  Population Apoptotic (%): 58% and 42%
  Population Fragmented Nuclei (%): 10%
  Population Healthy Nuclei (%): 61% and 64%
  Population Hoechst High Intensity Objects (%): 0%
  Population Membrane Permeable-Phenotype (%): 13% and 5%
  Population Mitochondria Different-Phenotype (%): 5% and 3%
  Population Mitotic Cells (%): 42% and 57%
  Population Normal (%): 99% and 100%
  Population Pyknosed Nuclei (%): 27% and 25%
  Population Tubulin-Different-Phenotype (%): 50% and 49%
  Total Cell Count: 184 and 193
[1]; [5]
  Population Apoptotic (%): 40% and 38%
  Population Fragmented Nuclei (%): 29% and 27%
  Population Healthy Nuclei (%): 59% and 56%
  Population Hoechst High Intensity Objects (%): 1% and 0%
  Population Membrane Permeable-Phenotype (%): 9% and 11%
  Population Mitochondria Different-Phenotype (%): 2% and 5%
  Population Mitotic Cells (%): 60% and 61%
  Population Normal (%): 98% and 99%
  Population Pyknosed Nuclei (%): 10% and 15%
  Population Tubulin-Different-Phenotype (%): 82% and 69%
  Total Cell Count: 382 and 328
[1]; [6]
  Population Apoptotic (%): 57% and 62%
  Population Fragmented Nuclei (%): 8% and 14%
  Population Healthy Nuclei (%): 71% and 60%
  Population Hoechst High Intensity Objects (%): 0%
  Population Membrane Permeable-Phenotype (%): 3% and 7%
  Population Mitochondria Different-Phenotype (%): 6% and 12%
  Population Mitotic Cells (%): 42% and 38%
  Population Normal (%): 100% and 99%
  Population Pyknosed Nuclei (%): 20% and 25%
  Population Tubulin-Different-Phenotype (%): 43% and 46%
  Total Cell Count: 198 and 199
[1]; [7]
  Population Apoptotic (%): 65% and 74%
  Population Fragmented Nuclei (%): 17% and 10%
  Population Healthy Nuclei (%): 59% and 62%
  Population Hoechst High Intensity Objects (%): 1% and 0%
  Population Membrane Permeable-Phenotype (%): 7% and 2%
  Population Mitochondria Different-Phenotype (%): 21% and 31%
  Population Mitotic Cells (%): 34% and 25%
  Population Normal (%): 98% and 99%
  Population Pyknosed Nuclei (%): 22% and 27%
  Population Tubulin-Different-Phenotype (%): 86% and 79%
  Total Cell Count: 279 and 234
[1]; [8]
  Population Apoptotic (%): 70% and 65%
  Population Fragmented Nuclei (%): 11% and 16%
  Population Healthy Nuclei (%): 73% and 63%
  Population Hoechst High Intensity Objects (%): 0%
  Population Membrane Permeable-Phenotype (%): 3%
  Population Mitochondria Different-Phenotype (%): 3% and 9%
  Population Mitotic Cells (%): 29% and 34%
  Population Normal (%): 100%
  Population Pyknosed Nuclei (%): 15% and 20%
  Population Tubulin-Different-Phenotype (%): 39% and 30%
  Total Cell Count: 180 and 175
[1]; [9]
  Population Apoptotic (%): 93% and 96%
  Population Fragmented Nuclei (%): 11% and 16%
  Population Healthy Nuclei (%): 40% and 48%
  Population Hoechst High Intensity Objects (%): 6% and 2%
  Population Mitochondria Different-Phenotype (%): 53% and 52%
  Population Mitotic Cells (%): 6% and 3%
  Population Normal (%): 93% and 97%
  Population Pyknosed Nuclei (%): 48% and 34%
  Population Tubulin-Different-Phenotype (%): 83% and 78%
  Total Cell Count: 164 and 169
[2]; [4]
  Population Apoptotic (%): 54%
  Population Fragmented Nuclei (%): 4% and 2%
  Population Healthy Nuclei (%): 88% and 83%
  Population Hoechst High Intensity Objects (%): 12% and 15%
  Population Membrane Permeable-Phenotype (%): 2% and 1%
  Population Mitochondria Different-Phenotype (%): 46% and 53%
  Population Mitotic Cells (%): 45%
  Population Normal (%): 87% and 84%
  Population Pyknosed Nuclei (%): 7% and 13%
  Population Tubulin-Different-Phenotype (%): 94% and 92%
  Total Cell Count: 482 and 397
[2]; [5]
  Population Apoptotic (%): 79% and 80%
  Population Fragmented Nuclei (%): 5% and 6%
  Population Healthy Nuclei (%): 89%
  Population Hoechst High Intensity Objects (%): 13% and 15%
  Population Membrane Permeable-Phenotype (%): 6% and 2%
  Population Mitochondria Different-Phenotype (%): 44% and 59%
  Population Mitotic Cells (%): 20%
  Population Normal (%): 86% and 84%
  Population Pyknosed Nuclei (%): 5% and 4%
  Population Tubulin-Different-Phenotype (%): 95%
  Total Cell Count: 520 and 580
[2]; [6]
  Population Apoptotic (%): 67% and 55%
  Population Fragmented Nuclei (%): 8% and 5%
  Population Healthy Nuclei (%): 84% and 87%
  Population Hoechst High Intensity Objects (%): 14% and 13%
  Population Membrane Permeable-Phenotype (%): 1%
  Population Mitochondria Different-Phenotype (%): 39% and 34%
  Population Mitotic Cells (%): 32% and 44%
  Population Normal (%): 85% and 86%
  Population Pyknosed Nuclei (%): 7% and 6%
  Population Tubulin-Different-Phenotype (%): 89% and 88%
  Total Cell Count: 567 and 602
[2]; [7]
  Population Apoptotic (%): 75% and 80%
  Population Fragmented Nuclei (%): 4% and 8%
  Population Healthy Nuclei (%): 89% and 85%
  Population Hoechst High Intensity Objects (%): 17% and 18%
  Population Membrane Permeable-Phenotype (%): 8% and 0%
  Population Mitochondria Different-Phenotype (%): 53% and 64%
  Population Mitotic Cells (%): 25% and 20%
  Population Normal (%): 82% and 81%
  Population Pyknosed Nuclei (%): 5%
  Population Tubulin-Different-Phenotype (%): 97% and 95%
  Total Cell Count: 550 and 640
[2]; [8]
  Population Apoptotic (%): 26% and 35%
  Population Fragmented Nuclei (%): 12% and 9%
  Population Healthy Nuclei (%): 84% and 87%
  Population Hoechst High Intensity Objects (%): 18% and 20%
  Population Membrane Permeable-Phenotype (%): 2%
  Population Mitochondria Different-Phenotype (%): 13% and 17%
  Population Mitotic Cells (%): 73% and 65%
  Population Normal (%): 81% and 79%
  Population Pyknosed Nuclei (%): 3% and 2%
  Population Tubulin-Different-Phenotype (%): 73% and 85%
  Total Cell Count: 832 and 880
[2]; [9]
  Population Apoptotic (%): 74% and 87%
  Population Fragmented Nuclei (%): 10% and 12%
  Population Healthy Nuclei (%): 77% and 70%
  Population Hoechst High Intensity Objects (%): 16% and 24%
  Population Membrane Permeable-Phenotype (%): 2% and 3%
  Population Mitochondria Different-Phenotype (%): 65% and 68%
  Population Mitotic Cells (%): 25% and 12%
  Population Normal (%): 83% and 75%
  Population Pyknosed Nuclei (%): 12% and 16%
  Population Tubulin-Different-Phenotype (%): 91%
  Total Cell Count: 517 and 572
[3]; [4]
  Population Apoptotic (%): 50% and 63%
  Population Healthy Nuclei (%): 57% and 78%
  Population Hoechst High Intensity Objects (%): 0%
  Population Membrane Permeable-Phenotype (%): 31% and 29%
  Population Mitochondria Different-Phenotype (%): 9% and 19%
  Population Mitotic Cells (%): 50% and 36%
  Population Normal (%): 100%
  Population Pyknosed Nuclei (%): 10% and 11%
  Population Tubulin-Different-Phenotype (%): 65% and 44%
  Total Cell Count: 56 and 99
[3]; [5]
  Population Apoptotic (%): 82% and 73%
  Population Fragmented Nuclei (%): 28% and 14%
  Population Healthy Nuclei (%): 42% and 69%
  Population Hoechst High Intensity Objects (%): 0%
  Population Membrane Permeable-Phenotype (%): 24% and 20%
  Population Mitochondria Different-Phenotype (%): 56% and 54%
  Population Mitotic Cells (%): 17% and 26%
  Population Normal (%): 100%
  Population Pyknosed Nuclei (%): 28% and 16%
  Population Tubulin-Different-Phenotype (%): 88% and 83%
[3]; [6]
  Population Apoptotic (%): 70% and 51%
  Population Healthy Nuclei (%): 54% and 72%
  Population Hoechst High Intensity Objects (%): 1% and 0%
  Population Membrane Permeable-Phenotype (%): 17% and 15%
  Population Mitochondria Different-Phenotype (%): 34% and 21%
  Population Mitotic Cells (%): 30% and 48%
  Population Normal (%): 98% and 100%
  Population Pyknosed Nuclei (%): 18% and 21%
  Population Tubulin-Different-Phenotype (%): 75% and 58%
  Total Cell Count: 54 and 125
[3]; [7]
  Population Apoptotic (%): 88% and 66%
  Population Fragmented Nuclei (%): 27% and 10%
  Population Hoechst High Intensity Objects (%): 0%
  Population Membrane Permeable-Phenotype (%): 66% and 31%
  Population Mitochondria Different-Phenotype (%): 66% and 61%
  Population Mitotic Cells (%): 12% and 33%
  Population Normal (%): 100% and 99%
  Population Pyknosed Nuclei (%): 53% and 25%
  Population Tubulin-Different-Phenotype (%): 88% and 82%
[3]; [8]
  Population Apoptotic (%): 87% and 70%
  Population Fragmented Nuclei (%): 8% and 20%
  Population Healthy Nuclei (%): 74% and 64%
  Population Hoechst High Intensity Objects (%): 0% and 1%
  Population Membrane Permeable-Phenotype (%): 13% and 14%
  Population Mitochondria Different-Phenotype (%): 16% and 21%
  Population Mitotic Cells (%): 12% and 30%
  Population Normal (%): 100% and 98%
  Population Pyknosed Nuclei (%): 17% and 15%
  Population Tubulin-Different-Phenotype (%): 63% and 46%
  Total Cell Count: 175 and 65
[3]; [9]
  Population Apoptotic (%): 91% and 87%
  Population Fragmented Nuclei (%): 19% and 8%
  Population Hoechst High Intensity Objects (%): 0% and 2%
  Population Membrane Permeable-Phenotype (%): 100% and 43%
  Population Mitochondria Different-Phenotype (%): 50% and 83%
  Population Mitotic Cells (%): 8% and 12%
  Population Normal (%): 100% and 97%
  Population Pyknosed Nuclei (%): 76% and 43%
  Population Tubulin-Different-Phenotype (%): 100% and 82%
